What was measured:
CCRF-CEM = test: Growth inhibition of human CCRF-CEM cells after 48 hrs by SRB assay; format: functional
Method in brief: (§1)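 NCI 60-cell-line screen. Cells grown in RPMI1640 with 5% fetal calf serum and 2 mM L-glutamine, with inoculum density set by cell line. Preincubated 24 h, then given compound in DMSO at 10^-4 to 10^-8 M (five 10-fold steps) for 48 h continuous exposure. Growth measured by SRB protein assay. GI50, TGI and LC50 reported as –log molar.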

HL-60(TB) = test: Growth inhibition of human HL-60(TB) cells after 48 hrs by SRB assay; format: functional; conditions: HL-60, 48 h
Method in brief: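 NCI 60-cell-line screen: cells grown in RPMI1640 with 5% fetal calf serum and 2 mM L-glutamine, preincubated 24 h, then exposed to compound in DMSO at five concentrations (10^-4 to 10^-8 M) for 48 h continuous exposure. Growth estimated by sulforhodamine B protein assay; reported as pGI50 (-log molar concentration inhibiting net cell growth by 50%).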

MOLT-4 = test: Growth inhibition of human MOLT4 cells after 48 hrs by SRB assay; format: functional; conditions: MOLT-4, 48 h; method in brief: as §1
[1] = Growth inhibition of human […] cells after 48 hrs by SRB assay; format: functional; method in brief: as §1
SR = test: Growth inhibition of human SR cells after 48 hrs by SRB assay; format: functional; method in brief: as §1
EKVX = test: Growth inhibition of human EKVX cells after 48 hrs by SRB assay; format: functional; method in brief: as §1
HOP-62 = test: Growth inhibition of human HOP62 cells after 48 hrs by SRB assay; format: functional; conditions: HOP-62, 48 h; method in brief: as §1
NCI-H322M = test: Growth inhibition of human NCI-H322M cells after 48 hrs by SRB assay; format: functional; method in brief: as §1
NCI-H460 [2] = test: Growth inhibition of human NCI-H460 cells after 48 hrs by SRB assay; format: functional; conditions: NCI-H460, 48 h; method in brief: as §1
HCT-116 = test: Growth inhibition of human HCT116 cells after 48 hrs by SRB assay; format: functional; conditions: HCT-116, 48 h; method in brief: as §1
HCT-15 = test: Growth inhibition of human HCT15 cells after 48 hrs by SRB assay; format: functional; conditions: HCT-15, 48 h; method in brief: as §1
HT-29 = test: Growth inhibition of human HT-29 cells after 48 hrs by SRB assay; format: functional; conditions: HT-29, 48 h; method in brief: as §1
KM12 = test: Growth inhibition of human KM12 cells after 48 hrs by SRB assay; format: functional; conditions: KM12, 48 h; method in brief: as §1
SW-620 = test: Growth inhibition of human SW620 cells after 48 hrs by SRB assay; format: functional; conditions: SW-620, 48 h; method in brief: as §1
SF-268 = test: Growth inhibition of human SF268 cells after 48 hrs by SRB assay; format: functional; conditions: SF-268, 48 h; method in brief: as §1
SF-295 = test: Growth inhibition of human SF295 cells after 48 hrs by SRB assay; format: functional; conditions: SF-295, 48 h; method in brief: as §1
SNB-75 = test: Growth inhibition of human SNB75 cells after 48 hrs by SRB assay; format: functional; conditions: SNB-75, 48 h; method in brief: as §1
Malme-3M = test: Growth inhibition of human MALME-3M cells after 48 hrs by SRB assay; format: functional; method in brief: as §1
M14 = test: Growth inhibition of human M14 cells after 48 hrs by SRB assay; format: functional; conditions: M14, 48 h; method in brief: as §1
MDA-MB-435 = test: Growth inhibition of human MDA-MB-435 cells after 48 hrs by SRB assay; format: functional; conditions: MDA-MB-435, 48 h; method in brief: as §1
SK-MEL-28 = test: Growth inhibition of human SK-MEL-28 cells after 48 hrs by SRB assay; format: functional; conditions: SK-MEL-28, 48 h; method in brief: as §1
IGROV-1 = test: Growth inhibition of human IGROV1 cells after 48 hrs by SRB assay; format: functional; conditions: IGROV-1, 48 h; method in brief: as §1
OVCAR-3 = test: Growth inhibition of human OVCAR-3 cells after 48 hrs by SRB assay; format: functional; conditions: OVCAR-3, 48 h; method in brief: as §1
OVCAR-4 = test: Growth inhibition of human OVCAR4 cells after 48 hrs by SRB assay; format: functional; conditions: OVCAR-4, 48 h; method in brief: as §1
OVCAR-8 = test: Growth inhibition of human OVCAR8 cells after 48 hrs by SRB assay; format: functional; conditions: OVCAR-8, 48 h; method in brief: as §1
NCI/ADR-RES = test: Growth inhibition of human NCI/ADR-RES cells after 48 hrs by SRB assay; format: functional; method in brief: as §1
786-0 = test: Growth inhibition of human 786-0 cells after 48 hrs by SRB assay; format: functional; conditions: 786-0, 48 h; method in brief: as §1
A498 = test: Growth inhibition of human A498 cells after 48 hrs by SRB assay; format: functional; conditions: A498, 48 h; method in brief: as §1
CAKI-1 = test: Growth inhibition of human Caki1 cells after 48 hrs by SRB assay; format: functional; conditions: CAKI-1, 48 h; method in brief: as §1
RXF 393 = test: Growth inhibition of human RXF393 cells after 48 hrs by SRB assay; format: functional; conditions: RXF 393, 48 h; method in brief: as §1
PC-3 = test: Growth inhibition of human PC3 cells after 48 hrs by SRB assay; format: functional; conditions: PC-3, 48 h; method in brief: as §1
DU-145 = test: Growth inhibition of human DU145 cells after 48 hrs by SRB assay; format: functional; conditions: DU-145, 48 h; method in brief: as §1
MCF7 = test: Growth inhibition of human MCF7 cells after 48 hrs by SRB assay; format: functional; conditions: MCF7, 48 h; method in brief: as §1
[3] = Growth inhibition of human Hs 578T cells after 48 hrs by SRB assay; format: functional; method in brief: as §1
T47D = test: Growth inhibition of human T47D cells after 48 hrs by SRB assay; format: functional; method in brief: as §1
NCI-H460 [4] = test: Cytotoxicity against human NCI-H460 cells after 72 hrs by SRB assay; format: functional, cell-based; conditions: NCI-H460, 72 h
Method in brief: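 NCI-H460 (ATCC) cells seeded in 96-well plates in growth medium. Scalar drug concentrations added 24 h after plating, then 72 h exposure. Surviving cells stained with sulforhodamine B, OD read at 570 nm. IC50 (50% growth inhibition) fitted from dose–response curves. Mean ± SE of at least three independent experiments.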

SMILES: COc1cc(C2=NNC(c3ccc(N(C)C)cc3)C2)cc(OC)c1OC (centres undefined)
- GI50 (CCRF-CEM): 1.58 µM
- TGI (CCRF-CEM; read-out: pTGI (converted)): 6.31 µM
- GI50 (HL-60(TB)): 1.58 µM
- TGI (HL-60(TB); read-out: pTGI (converted)): 5.01 µM
- GI50 (MOLT-4): 3.16 µM
- TGI (MOLT-4; read-out: pTGI (converted)): 12.6 µM
- GI50 [1]: 1.58 µM
- TGI ([1]; read-out: pTGI (converted)): 12.6 µM
- GI50 (SR): 0.251 µM
- TGI (SR; read-out: pTGI (converted)): 7.94 µM
- GI50 (EKVX): 2 µM
- TGI (EKVX; read-out: pTGI (converted)): 6.31 µM
- GI50 (HOP-62): 1.26 µM
- TGI (HOP-62; read-out: pTGI (converted)): > 100 µM
- GI50 (NCI-H322M): 12.6 µM
- TGI (NCI-H322M; read-out: pTGI (converted)): > 100 µM
- GI50 (NCI-H460 [2]): 1.26 µM
- TGI (NCI-H460 [2]; read-out: pTGI (converted)): 6.31 µM
- GI50 (HCT-116): 2 µM
- TGI (HCT-116; read-out: pTGI (converted)): 20 µM
- GI50 (HCT-15): 2.51 µM
- TGI (HCT-15; read-out: pTGI (converted)): > 100 µM
- GI50 (HT-29): 0.631 µM
- TGI (HT-29; read-out: pTGI (converted)): > 100 µM
- GI50 (KM12): 0.501 µM
- TGI (KM12; read-out: pTGI (converted)): 12.6 µM
- GI50 (SW-620): 0.398 µM
- TGI (SW-620; read-out: pTGI (converted)): > 100 µM
- GI50 (SF-268): 2 µM
- TGI (SF-268; read-out: pTGI (converted)): > 100 µM
- GI50 (SF-295): 0.251 µM
- TGI (SF-295; read-out: pTGI (converted)): 0.794 µM
- GI50 (SNB-75): 1 µM
- TGI (SNB-75; read-out: pTGI (converted)): > 100 µM
- GI50 (Malme-3M): 7.94 µM
- TGI (Malme-3M; read-out: pTGI (converted)): > 100 µM
- GI50 (M14): 2.51 µM
- GI50 (MDA-MB-435): 1 µM
- GI50 (SK-MEL-28): 15.8 µM
- TGI (SK-MEL-28; read-out: pTGI (converted)): > 100 µM
- GI50 (IGROV-1): 0.501 µM
- TGI (IGROV-1; read-out: pTGI (converted)): 3.16 µM
- GI50 (OVCAR-3): 6.31 µM
- TGI (OVCAR-3; read-out: pTGI (converted)): > 100 µM
- GI50 (OVCAR-4): 15.8 µM
- TGI (OVCAR-4; read-out: pTGI (converted)): > 100 µM
- GI50 (OVCAR-8): 3.98 µM
- TGI (OVCAR-8; read-out: pTGI (converted)): > 100 µM
- GI50 (NCI/ADR-RES): 2 µM
- TGI (NCI/ADR-RES; read-out: pTGI (converted)): > 100 µM
- GI50 (786-0): 2 µM
- TGI (786-0; read-out: pTGI (converted)): > 100 µM
- GI50 (A498): 3.16 µM
- TGI (A498; read-out: pTGI (converted)): 7.94 µM
- GI50 (CAKI-1): 2.51 µM
- TGI (CAKI-1; read-out: pTGI (converted)): > 100 µM
- GI50 (RXF 393): 1.26 µM
- TGI (RXF 393; read-out: pTGI (converted)): 5.01 µM
- GI50 (PC-3): 0.794 µM
- TGI (PC-3; read-out: pTGI (converted)): > 100 µM
- GI50 (DU-145): 2 µM
- TGI (DU-145; read-out: pTGI (converted)): 5.01 µM
- GI50 (MCF7): 0.398 µM
- TGI (MCF7; read-out: pTGI (converted)): > 100 µM
- GI50 [3]: 2.51 µM
- TGI ([3]; read-out: pTGI (converted)): 6.31 µM
- GI50 (T47D): 20 µM
- TGI (T47D; read-out: pTGI (converted)): > 100 µM
- IC50 (NCI-H460 [4]): 1.1 µM
